Assay results taken from the EternaBench riboswitch data.

Tested on: MS2 coat protein
Assay: apparent Kd, MS2 coat protein; higher = weaker binding; RNA-MaP array; FMN 200 µM where present
How it was run: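 Stalled E. coli RNA polymerase produced the designs on Illumina sequencing-chip clusters. SNAP-549-labelled MS2 coat protein was added from 0.7 or 1.5 nM, doubling to 3 µM, without and then with constant ligand, in 100 mM Tris-HCl pH 7.5, 80 mM KCl, 4 mM MgCl2, BSA, DTT, yeast tRNA and Tween-20. The apparent Kd is the median of filtered per-cluster fits of green signal normalised to red-channel RNA signal and control-cluster median Fmax.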

[1] = designed as: OFF switch for flavin mononucleotide, no ligand
[2] = ligand present: flavin mononucleotide, designed as: OFF switch for flavin mononucleotide
[3] = designed as: ON switch for flavin mononucleotide, no ligand
[4] = ligand present: flavin mononucleotide, designed as: ON switch for flavin mononucleotide

Row | Sequence | apparent Kd [1] [nM] | apparent Kd [2] [nM] | apparent Kd [3] [nM] | apparent Kd [4] [nM]
1 | GGGUUUGGUGUGAGGAUAUGUUUGGGUAAACCCGGGCAGAAGGCACAUGAGGAUCACCCAUGUAAGCCGGGCCC | 14.9 | 14.7 |  | 
2 | GCAUACAUUCGAGGAUAUCGGUGAACAAAUUAACGAGAAGGCGAUAUAAUGUUUAAUCUUAUAAACAUGAGGAUCACCCAUGUA |  |  | 76.9 | 31.2
3 | AUCAGCUCGUCAGGAUAUACGUCACUGCUUCAGCAGUGUGGUAAGAUCACAUGAGGAUCACCCAUGUAGAAGGGACGAGCUGAU | 14.1 | 268 |  | 
4 | GUCAGCUCGUGAGGAUAUACAACACUGCUUCGGCAGUGUAUUAAGAACACAUGAGGAUCACCCAUGUAGAAGGCACGAGCUGAU | 4.92 | 6.08 |  | 
5 | UGAGCCGGCACUGAGGAUAUUCAUAAUAAAACAUGAGGAUCACCCAUGUAGGCCAGAAGGCCUUGGGAGAAGGCAGGUCGGCUCA |  |  | 257 | 23.3
6 | UGAGUAGCGAAACAACGCACAUGAGGAUCACCCAUGUCUACACAGGAUAUGCGACGCUCCAGUUAGCAGAAGGGUGAACUCAAA |  |  | 36.4 | 89.7
7 | CGCCAAUUGGCACAGGAUAUGAGCAUGCUCACAUGAGGAUCACCCAUGUGAUUACCAACGCAAAAUCAGAAGGGUGCCCUCGUCA |  |  | 147 | 97.1
8 | AGAAUGGGCGAGAAGGGAGUACAUGAGGAUCACCCAUGUGGUUCAUGGUGCUCAGGAUAUCGAUAGACCAAGGAGAGCCUUUGG | 21.9 | 185 |  | 
9 | AGCGAGGUAGGAUAUACAUGAGGAUCACCCAUGUGCUUGCAUGGCGUGGAACAUCGUAGUAGAAGGGCCGCGCC | 20.4 | 40.2 |  | 
10 | AGAUCUCAAUAAGAUCCAAUACGAACAUGAGGAUCACCCAUGUAGGAUAUGCUAGAAGUAGAGUAGCAGAAGGACAAUUACCUU | 19.9 | 19.7 |  | 
11 | GUCAGCUCGGGAGGAUAUACAACACUGCUUCGGCAGUGUAUUAAGAUCACAUGAGGAUCACCCAUGUAGAAGGCACGAGCUGAU | 7.79 | 51 |  | 
12 | CUUUUGUGAGGAUAUCAGUAGUAAAAUAAUAAAAUAACUACUGAGAAGGCACAUGAGGAUCACCCAUGUUCCUC | 32.5 | 161 |  | 
13 | GGAUAUAUUACAUGAGGAUCACCCAUGUCAGAACGGGUAAUCAGAAGGUACUAUUAGAGAAAGAGUAAGGAUAUGAUUAUAUCC |  |  | 801 | 165
14 | CUUUUGUGAGGAUAUUAGUAGUAAAAAAAUAAAAUUACUACUGAGAAGGCACAUGAGGAUCACCCAUGUUCUUC | 19 | 98.1 |  | 
15 | GCGUUUUAUGCAGGAUAUUGUAAUUUAUUACUACAAGAAGGGCAAUACAUGAGGAUCACCCAUGUCAGCAUGGUUUUUAAGUUC | 20.4 | 25.9 |  | 
16 | GAUAGGACAGAGAAGGACGUGGCUAGAGAUACUAGCAUAAAGGUCCAAACAUGAGGAUCACCCAUGUAGGAUAUCUGUCCUAUC | 6.59 | 8.89 |  | 
17 | GAUUGAGAGCAGGAUAUCUUAGAAAUGUAUGAAAGAGAAGGGCUCACAUGAGGAUCACCCAUGUGGUCCUAGAU | 32.7 | 256 |  | 
18 | CUAGCUAUCGGAGGAUAUUCAUACCGGAAACGGACAUGAGGAUCACCCAUGUGCGGAAACGCUUGGGAGAAGGCCGAUAGCUAG |  |  | 210 | 18.9
19 | AAAGCACGAGGAUAUACAUGAGGAUCACCCAUGUAUAACCAACAUAGGUGAUCCUCAUGUAGAAGGCGUGCAAA | 18.6 | 18.4 |  | 
20 | UUCGUGCAGCUUUGCUGUACGCGUACAUGAGGAUCACCCAUGUAGGAUAUGGUAGGCUUUGUUUACUAGAAGGAUAGUGUGAUC | 140 | 45.8 |  | 
21 | GUUCUUCCUGUGAGGAUAUCCAUGUGUCGGUUUAUGGAGAAGGUACAUGAGGAUCACCCAUGUCACCCGCGUUA | 14 | 18.8 |  | 
22 | GCACGAGACUAAGGAUAUGGUGUACCUACAUGUAACAUGAGGAUCACCCAUGUAGUAAGUAUGAUUCAGAAGGUAGAGACGUGC |  |  | 47.3 | 18.6
23 | GGCAUAAUGUAGGAUAUCGUAUUGGAAACAAUACGAGAAGGGCAAACAUGAGGAUCACCCAUGUUCCUUAAGCC | 18.5 | 19 |  | 
